ChEMBL document CHEMBL1150391, “Pyridinium cationic-dimer antimalarials, unlike chloroquine, act selectively between the schizont stage and the ring stage of Plasmodium falciparum” (Bioorg Med Chem, 2008)
pEC50: −log10 of the molar value. The source made the active and inactive calls. No cut-off for these calls is given here.

What was measured:
Plasmodium falciparum [1] = assay: Antimalarial activity as reduced parasitaemia after 72 hrs against chloroquine-sensitive Plasmodium falciparum FCR3 in human erythrocytes by Diff-Quick stain; format: functional, organism-based; details: FCR3, 72 h
Outline: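 FCR-3 grown in type A human RBCs (5% hematocrit stock culture) in RPMI 1640 with HEPES, NaHCO3, gentamicin and 10% heat-inactivated type A human serum. Assay: 0.3% parasitemia, 3% final hematocrit, DMSO compound dilutions; 72 h, 37 °C, 5% CO2/5% O2/90% N2. Parasitemia read from Diff-Quik thin films. Duplicate wells, mean of three experiments; IC50 taken from the growth-inhibition curve.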

FM3A = assay: Cytotoxicity against mouse FM3A cells assessed as inhibition of increase in cell density after 48 hrs; format: cell-based
Outline: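 Mouse mammary tumor FM3A (subclone F28-7) cells kept in suspension in ES medium with 2% heat-inactivated FBS, seeded at 5 × 10⁴ cells/mL, compounds added in DMSO. 48 h, 37 °C, 5% CO2; cells counted microscopically. Duplicate wells, mean of three experiments; IC50 is the concentration giving 50% inhibition of cell-density increase versus control.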

Plasmodium falciparum [2] = assay: Antimalarial activity as synchronized late trophozoites of chloroquine-sensitive Plasmodium falciparum FCR3 in human erythrocytes at 5 uL by Diff-Quick stain; format: functional, organism-based
Outline: (§1)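 Cultures synchronized twice with 5% D-sorbitol 40 h apart (>80% rings); stage checked microscopically before dosing. Compound added at ring, middle trophozoite, late trophozoite or schizont stage; 5% erythrocytes, about 1.0% parasitemia, compound in 0.1% DMSO at 100 times the IC50. 48 h, 37 °C; medium and compound renewed at 24 h. Infection ratio counted per at least 2000 erythrocytes in Diff-Quik films every 6 h; duplicate, versus compound-free control.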

Plasmodium falciparum [3] = assay: Antimalarial activity as synchronized middle trophozoites of chloroquine-sensitive Plasmodium falciparum FCR3 in human erythrocytes at 5 uL by Diff-Quick stain; format: functional, organism-based; outline: as §1
Plasmodium falciparum [4] = assay: Antimalarial activity as synchronized schizonts of chloroquine-sensitive Plasmodium falciparum FCR3 in human erythrocytes at 5 uL by Diff-Quick stain; format: functional, organism-based; outline: as §1
Plasmodium falciparum [5] = assay: Antimalarial activity as synchronized ring-stage of chloroquine-sensitive Plasmodium falciparum FCR3 infected human erythrocytes at 5 uL by Diff-Quick stain; format: functional, organism-based; outline: as §1

Row | SMILES | pEC50 (Plasmodium falciparum [1]) | pEC50 (FM3A) | Activity (Plasmodium falciparum [2]) | Activity (Plasmodium falciparum [3]) | Activity (Plasmodium falciparum [4]) | Activity (Plasmodium falciparum [5])
1 | N#Cc1ccc(NC(=O)c2cc[n+](CCCCCCCCCC[n+]3ccc(C(=O)Nc4ccc(C#N)cc4)cc3)cc2)cc1 | 7.46 | 4.37 | – | – | – | –
2 | O=C(Nc1ccc(C(F)(F)F)cc1)c1cc[n+](CCCCCCCCCC[n+]2ccc(C(=O)Nc3ccc(C(F)(F)F)cc3)cc2)cc1 | 7.48 | 5.29 | – | – | – | –
3 | O=C(Nc1ccc([N+](=O)[O-])cc1)c1cc[n+](CCCCCCCCCC[n+]2ccc(C(=O)Nc3ccc([N+](=O)[O-])cc3)cc2)cc1 | 7.13 | 5.22 | – | – | – | –
4 | O=C(Nc1ccccc1)c1cc[n+](CCCCCCCCCC[n+]2ccc(C(=O)Nc3ccccc3)cc2)cc1 | 7.54 | 4.37 | inactive | inactive | Active | inactive
5 | O=C(Nc1ccc(I)cc1)c1cc[n+](CCCCCCCCCC[n+]2ccc(C(=O)Nc3ccc(I)cc3)cc2)cc1 | 7.92 | 5.85 | – | – | – | –
6 | CCCCCCNC(=O)c1cc[n+](CCCCCCCCCC[n+]2ccc(C(=O)NCCCCCC)cc2)cc1 | 8.30 | 4.98 | inactive | inactive | Active | inactive
7 | CCCCNC(=O)c1cc[n+](CCCCCCCCCCCC[n+]2ccc(C(=O)NCCCC)cc2)cc1 | 7.00 | 4.28 | – | – | – | –
8 | O=C(Nc1ccc(F)cc1)c1cc[n+](CCCCCCCCCC[n+]2ccc(C(=O)Nc3ccc(F)cc3)cc2)cc1 | 7.68 | 4.56 | – | – | – | –
9 | O=C(Nc1ccc(Cl)cc1)c1cc[n+](CCCCCCCCCC[n+]2ccc(C(=O)Nc3ccc(Cl)cc3)cc2)cc1 | 8.10 | 5.72 | – | – | – | –
10 | O=C(Nc1ccc(Br)cc1)c1cc[n+](CCCCCCCCCC[n+]2ccc(C(=O)Nc3ccc(Br)cc3)cc2)cc1 | 7.82 | 5.86 | – | – | – | –
11 | Cc1ccc(NC(=O)c2cc[n+](CCCCCCCCCC[n+]3ccc(C(=O)Nc4ccc(C)cc4)cc3)cc2)cc1 | 7.41 | 4.59 | – | – | – | –
